Reference: paper PMC6092622 (The EMBO Journal, 2018)
Read-outs that look alike come from different tables or passages of the source.

Assays:
[1] = target: T1, human CB2 (Homo sapiens, UniProt P34972); assay: cAMP assay in CHO cells stably expressing human CB2; type: cell-based; details: in words
Procedure, shortened: (§1)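 cAMP assays were run in CHO cells stably expressing human CB2 or mouse CB2. Efficacy is expressed as % of the response to 1 μM CP55940.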

[2] = tested on: SOD1 (G93A) mice; assay: CB2 ligands given i.p. to SOD1; type: in vivo, mouse; details: for fraction of LC3A bright MN: P25 to P35, vehicle 23.4 ± 7.7; for misfolded SOD1: high-burden MN fraction: P25 to P35, vehicle 25.4 ± 5.5%; for %IBA1+ area (microglial expansion): P25 to P35, SOD1-veh 9.7 ± 0.4%
Procedure, shortened: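 Male SOD1(G93A) mice got daily i.p. CB2 agonists (10 mg/kg) or inverse agonist (30 mg/kg) as a microsuspension in 1% Tween-80/0.9% NaCl with 0.2% parabens, or vehicle. Spinal cords were perfusion-fixed and cut into 40 μm free-floating sections. CD4 was stained after citrate-heat antigen retrieval. IBA1 was scored as the thresholded area fraction of ventral-horn ROIs. High-burden MN cutoff: 75th percentile of vehicle-treated SOD1. Used 8–10 sections/mouse, ≥4 mice/group.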

[3] = target: T1, human CB2; type: binding; details: CB2 versus CB1, as stated in text
Procedure, shortened: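 Competition binding used [3H]-CP55940 radioligand on membranes from cells expressing human CB2 or human CB1, so that selectivity could be compared. Each compound was tested at 10 concentrations in triplicate. Ki values were calculated from a single experiment.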

[4] = tested on: WT mice; assay: CB2 agonists given to WT mice, IBA1 immunostaining; type: in vivo, mouse; details: IBA1 staining
[5] = target: mouse CB2 (Mus musculus, UniProt P47936); assay: cAMP assay in CHO cells stably expressing mouse CB2; type: cell-based; details: in words
Chain of mouse CB2 (P47936 whole entry): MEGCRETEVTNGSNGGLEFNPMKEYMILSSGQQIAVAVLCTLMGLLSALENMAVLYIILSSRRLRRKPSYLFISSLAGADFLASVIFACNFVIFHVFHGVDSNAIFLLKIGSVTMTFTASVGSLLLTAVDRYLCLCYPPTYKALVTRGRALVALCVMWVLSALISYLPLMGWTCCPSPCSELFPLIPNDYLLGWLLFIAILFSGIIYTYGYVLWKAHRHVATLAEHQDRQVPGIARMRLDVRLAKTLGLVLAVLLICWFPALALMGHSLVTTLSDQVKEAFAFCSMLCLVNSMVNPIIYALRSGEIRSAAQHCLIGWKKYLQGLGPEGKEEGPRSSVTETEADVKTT
Procedure, shortened: as §1

[6] = tested on: IKK and SOD1/IKK mice; type: in vivo, mouse
Procedure, shortened: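 Transgene expression was active in the sustained cohort (DOX withdrawn at P20–25). Mice of all four genotypes got a Porcupine inhibitor by daily oral gavage at 10 mg/kg for 12 days, from P25 (sacrificed at P38) or from P90 (to P102). It was suspended in PBS + 5% Tween-80 + 5% PEG-400; vehicle controls were included. Spinal cord sections were immunostained; Ki-67 and CD45 required citrate antigen retrieval. Cell densities are per area unit.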

[7] = 30 mg/kg once daily i.p., P25 to P35
[8] = 10 mg/kg once daily i.p., P25 to P35

T1 sequence (P34972 whole entry): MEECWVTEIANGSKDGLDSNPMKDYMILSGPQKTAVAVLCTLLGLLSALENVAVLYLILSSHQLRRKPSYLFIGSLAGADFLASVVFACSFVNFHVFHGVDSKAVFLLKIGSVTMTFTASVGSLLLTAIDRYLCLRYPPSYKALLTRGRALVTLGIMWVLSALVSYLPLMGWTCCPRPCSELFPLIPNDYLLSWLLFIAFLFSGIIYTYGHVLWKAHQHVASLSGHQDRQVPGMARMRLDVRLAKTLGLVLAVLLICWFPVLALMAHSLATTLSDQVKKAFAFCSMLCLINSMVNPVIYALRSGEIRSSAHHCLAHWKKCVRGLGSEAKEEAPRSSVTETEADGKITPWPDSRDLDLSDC

| SMILES | functional activity in cAMP assay, human CB2 [1] | binding selectivity against CB1 [3] | effect on microglial size in WT animals [4] | functional activity in cAMP assay, mouse CB2 [5] | infiltration of CD4+ lymphocytes in spinal cord [2, 8] | %IBA1+ area (microglial expansion) ([2]; 10 mg/kg once daily i.p.) | fraction of LC3A bright MN ([2]; 10 mg/kg once daily i.p.) | misfolded SOD1: high-burden MN fraction ([2]; 10 mg/kg once daily i.p.) | other results |
| --- | --- | --- | --- | --- | --- | --- | --- | --- | --- |
| CNC(=O)[C@@H](NC(=O)c1cc(OCC2(C)COC2)c(C2CC2)cn1)C(C)(C)C [RO6851228, 5-Cyclopropyl-N-[(1S)-2,2-dimethyl-1-(methylcarbamoyl)propyl]-4-[(3-methyloxetan-3-yl)methoxy]pyridine-2-carboxamide] | inverse agonist activity |  |  |  |  |  |  |  | infiltration of CD4+ lymphocytes in spinal cord [2, 7]: did not affect lymphocyte infiltration; microglial morphology [2, 7]: expansion of the size and of the complexity of microglial processes; fraction of LC3A bright MN ([2]; 30 mg/kg once daily i.p.): 11.4 ± 13.9%; misfolded SOD1: high-burden MN fraction ([2]; 30 mg/kg once daily i.p.): 10.2 ± 5.1% |
| Cc1nonc1Cn1nnc2c(N3CC[C@H](O)C3)nc(C(C)(C)C)nc21 [RO6866945, (3S)-1-[5-tert-Butyl-3-[(4-methyl-1,2,5-oxadiazol-3-yl)methyl]triazolo[4,5-d]pyrimidin-7-yl]pyrrolidin-3-ol] | full agonists | 939 fold | did not affect microglial size | full agonists | did not affect lymphocyte infiltration | 4.9 ± 0.2% | 70.8 ± 11.2% | 42.3 ± 8.7% |  |
| Cc1nc([C@@](C)(CC2CC2)NC(=O)c2cc(OCC(F)(F)F)c(C3CC3)cn2)no1 [RO6871085, 5-Cyclopropyl-N-[(1R)-2-cyclopropyl-1-methyl-1-(5-methyl-1,2,4-oxadiazol-3-yl)ethyl]-4-(2,2,2-trifluoroethoxy)pyridine-2-carboxamide] | full agonists | 44 fold |  | full agonists | increased the number of CD4^+ cells | 5.2 ± 0.3% | 45.4 ± 5.6% | 69.1 ± 9.5% |  |
| Cc1cc(-c2ccc(CC(=O)Nc3ccc(-c4cccnc4)cc3)cc2)ccn1 [Compound C59] |  |  |  |  |  |  |  |  | WNT5a immunoreactivity ([6]; 10 mg/kg daily oral gavage for 12 days from P25, sacrifice at P38): < 10 % of vehicle‐treated (Veh) SOD1/IKK; decrease in misfolded SOD1 and LC3A levels in SOD1/IKK versus SOD1 littermates ([6]; 10 mg/kg daily oral, P25-P38): completely reverted; number of CD45+ cells ([6]; IKK and SOD1/IKK mice, late phase P90 to P102): significantly decreased; number of CD11b+KI-67+ cells ([6]; IKK mice, 10 mg/kg daily oral, P25-P38, IKK-Veh 11.0 ± 3.0): 5.4 ± 0.2 cells per 10^4 μm^2; overall IBA1+ area ([6]; IKK mice, 10 mg/kg daily oral, P25-P38, IKK-Veh 52.1 ± 6.5): 30.5 ± 4.6%; microglial density (number of IBA1+ cells) ([6]; IKK mice, 10 mg/kg daily oral, P25-P38, vehicle 30.4 ± 1.8): 18.2 ± 1.7 cells/10^4 μm^2; number of IBA1+ cells at P102 ([6]; IKK mice, late phase P90 to P102, IKK-Veh 16.5 ± 0.7): 7.8 ± 0.3; number of CD11b+KI-67+ cells ([6]; SOD1/IKK mice, 10 mg/kg daily oral, P25-P38, SOD1/IKK-Veh 18.0 ± 2.0): 5.0 ± 1.3 cells per 10^4 μm^2; overall IBA1+ area ([6]; SOD1/IKK mice, 10 mg/kg daily oral, P25-P38, SOD1/IKK-Veh 53.6 ± 3.9): 39.2 ± 4.9%; microglial density (number of IBA1+ cells) ([6]; SOD1/IKK mice, 10 mg/kg daily oral, P25-P38, vehicle 36.2 ± 6.1): 20.2 ± 4.0 cells/10^4 μm^2; number of IBA1+ cells at P102 ([6]; SOD1/IKK mice, late phase P90 to P102, SOD1/IKK-Veh 15.8 ± 0.2): 9.41 ± 0.35; number of CD45+ cells ([6]; early administration, 10 mg/kg daily oral, P25-P38): strongly decreased |
| NC(=O)[C@@H]1CC(F)(F)CN1C(=O)c1ccc(N2CC(F)(F)C2)c(OCC2CC2)n1 [RO6895896, (2S)-1-[6-(Cyclopropylmethoxy)-5-(3,3-difluoroazetidin-1-yl)pyridine-2-carbonyl]-4,4-difluoro-pyrrolidine-2-carboxamide] | full agonists |  | did not affect microglial size | full agonists | did not affect lymphocyte infiltration | 6.0 ± 0.2% | 73.4 ± 12.4% | 72.4 ± 11.3% |  |
